In ChEMBL document CHEMBL5257161, “Mycobacterium tuberculosis CitA activity is modulated by cysteine oxidation and pyruvate binding” (RSC Med Chem, 2023):

Assays:
[1] = tested on: Mycobacterium tuberculosis; test: Binding affinity to Mycobacterium tuberculosis CitA R153ZM mutant expressed in Escherichia coli cells assessed as change in melting temperature in presence of oxaloacetate by thermal shift assay
In short: (§1)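 Thermal shift used 25 μM purified protein in 50 mM Tris pH 8.0 with 2 mM ligand (sodium pyruvate, OAA, or both), plus Protein Thermal Shift dye at 2X final. ΔTm was taken from the melt-curve derivative relative to protein without ligand.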

[2] = tested on: Mycobacterium tuberculosis; test: Binding affinity to Mycobacterium tuberculosis CitA R153ZM mutant expressed in Escherichia coli cells assessed as change in melting temperature by thermal shift assay; in short: as §1
[3] = tested on: Mycobacterium tuberculosis; test: Binding affinity to Mycobacterium tuberculosis CitA R149E mutant expressed in Escherichia coli cells assessed as change in melting temperature in presence of oxaloacetate by thermal shift assay; in short: as §1
[4] = tested on: Mycobacterium tuberculosis; test: Binding affinity to Mycobacterium tuberculosis CitA R149E mutant expressed in Escherichia coli cells assessed as change in melting temperature by thermal shift assay; in short: as §1
[5] = tested on: Mycobacterium tuberculosis; test: Binding affinity to Mycobacterium tuberculosis CitA R153M mutant expressed in Escherichia coli cells assessed as Kcat/Km by Michaelis-Menten analysis
In short: (§2)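 His-tagged CitA (wild type or variant) was expressed in E. coli, purified by cobalt affinity and size exclusion, then dialysed against 20 mM Tris pH 8.0. Activity was measured by DTNB (300 μM) thiol detection of released CoA at 412 nm, with OAA and AcCoA substrates and 10 nM enzyme, in 50 mM Tris pH 8.0 at 25 °C. A no-enzyme control was run. Triplicate runs were fitted to Michaelis–Menten.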

[6] = tested on: Mycobacterium tuberculosis; test: Binding affinity to Mycobacterium tuberculosis CitA R149E mutant expressed in Escherichia coli cells assessed as Kcat/Km by Michaelis-Menten analysis; in short: as §2
[7] = tested on: Mycobacterium tuberculosis; test: Binding affinity to Mycobacterium tuberculosis CitA R153M mutant expressed in Escherichia coli cells assessed as apparent Km by Michaelis-Menten analysis; in short: as §2
[8] = tested on: Mycobacterium tuberculosis; test: Binding affinity to Mycobacterium tuberculosis CitA R149E mutant expressed in Escherichia coli cells assessed as change in melting temperature in presence of pyruvate by thermal shift assay; in short: as §1
[9] = tested on: Mycobacterium tuberculosis; test: Binding affinity to Mycobacterium tuberculosis CitA R149E mutant expressed in Escherichia coli cells assessed as apparent Km by Michaelis-Menten analysis; in short: as §2
[10] = tested on: Mycobacterium tuberculosis; test: Binding affinity to Mycobacterium tuberculosis CitA R149E mutant expressed in Escherichia coli cells assessed as catalytic constant by Michaelis-Menten analysis; in short: as §2
[11] = tested on: Mycobacterium tuberculosis; test: Binding affinity to Mycobacterium tuberculosis CitA R153M mutant expressed in Escherichia coli cells assessed as catalytic constant by Michaelis-Menten analysis; in short: as §2
[12] = tested on: Mycobacterium tuberculosis; test: Binding affinity to Mycobacterium tuberculosis CitA R153M mutant expressed in Escherichia coli cells assessed as Vmax by Michaelis-Menten analysis; in short: as §2
[13] = tested on: Mycobacterium tuberculosis; test: Binding affinity to Mycobacterium tuberculosis CitA R149E mutant expressed in Escherichia coli cells assessed as Vmax by Michaelis-Menten analysis; in short: as §2
[14] = tested on: Mycobacterium tuberculosis; test: Binding affinity to Mycobacterium tuberculosis CitA R153ZM mutant expressed in Escherichia coli cells assessed as change in melting temperature in presence of pyruvate by thermal shift assay; in short: as §1

Compound | ΔTm [1] | ΔTm [2] | ΔTm [3] | ΔTm [4] | kcat/Km [5] | kcat/Km [6] | Km [7] | ΔTm [8] | Km [9] | kcat [10] | kcat [11] | Vmax [12] | Vmax [13] | ΔTm [14]
CC(=O)C(=O)O | 14.3 °C | 0.51 °C | 10.7 °C | 0.47 °C |  |  |  |  |  |  |  |  |  | 
O=C(O)CC(=O)C(=O)O |  | 14.3 °C |  | 10.8 °C | 1.05e+06 M⁻¹ s⁻¹ | 400000 M⁻¹ s⁻¹ | 3.2 µM | 10.7 °C | 11.7 µM | 4.68 s⁻¹ | 3.3 s⁻¹ | 2 µM/min | 2.8 µM/min | 14.3 °C
